Results taken from ChEMBL document CHEMBL1799980, “Protuboxepins A and B and protubonines A and B from the marine-derived fungus Aspergillus sp. SF-5044” (J Nat Prod, 2011).
The source made the active and inactive calls. No cut-off for these calls is given here.

Tests used:
[1] = test system: HL-60; test: Growth inhibition of human HL60 cells at 250 uM after 48 hrs by cell proliferation assay; format: functional, cell-based
[2] = test system: MDA-MB-231; test: Growth inhibition of human MDA-MB-231 cells at 250 uM after 48 hrs by cell proliferation assay; format: functional, cell-based
Procedure, shortened: (§1)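 MDA-MB-231 breast adenocarcinoma cells at 5 × 10^3 per well in a 96-well microplate. Compounds were dissolved in DMSO and applied for 48 h, including a 250 μM level. Viability was measured with the EZ-CyTox kit as A450.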

[3] = Growth inhibition of rat 3Y1 cells at 250 uM after 48 hrs by cell proliferation assay; format: cell-based; conditions: 3y1, 48 h
Procedure, shortened: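 Cells seeded in 96-well plates at 5 × 10^3 per well. Compounds dissolved in DMSO and applied for 48 h. Viability read with an EZ-CyTox cell viability kit by absorbance at 450 nm.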

[4] = test system: Hep 3B2; test: Growth inhibition of human Hep3B cells at 250 uM after 48 hrs by cell proliferation assay; format: functional, cell-based
Procedure, shortened: (§2)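 Hep3B hepatocellular carcinoma cells plated at 5 × 10^3 per well in 96-well format. Treatment with DMSO-dissolved compounds, including 250 μM, lasted 48 h. Proliferation was read with the EZ-CyTox kit by A450.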

[5] = test system: K562; test: Growth inhibition of human K562 cells at 250 uM after 48 hrs by cell proliferation assay; format: functional, cell-based
Procedure, shortened: (§3)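 K562 leukemia cells seeded at 3 × 10^4 per well in 96-well plates and exposed for 48 h to compounds in DMSO, including 250 μM. Readout was EZ-CyTox cell viability reagent with absorbance at 450 nm.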

[6] = test system: HL-60; test: Growth inhibition of human HL60 cells after 48 hrs by cell proliferation assay; format: functional, cell-based; conditions: HL-60, 48 h
[7] = test system: K562; test: Growth inhibition of human K562 cells after 48 hrs by cell proliferation assay; format: functional, cell-based; conditions: K562, 48 h; procedure, shortened: as §3
[8] = Growth inhibition of rat 3Y1 cells after 48 hrs by cell proliferation assay; format: cell-based; conditions: 3Y1, 48 h
Procedure, shortened: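 Rat 3Y1 fibroblasts seeded at 5 × 10^3 per well in 96-well plates and exposed 48 h to DMSO-dissolved test compounds. Proliferation was quantified with the EZ-CyTox viability kit by absorbance at 450 nm.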

[9] = test system: MDA-MB-231; test: Growth inhibition of human MDA-MB-231 cells after 48 hrs by cell proliferation assay; format: functional, cell-based; conditions: MDA-MB-231, 48 h; procedure, shortened: as §1
[10] = Growth inhibition of human Hep3B cells after 48 hrs by cell proliferation assay; format: functional, cell-based, Hep 3B2; procedure, shortened: as §2

Row | IC50 [6] [µM] | IC50 [7] [µM] | IC50 [9] [µM] | Compound | growth inhibition (GI) [1] | growth inhibition (GI) [2] | growth inhibition (GI) [3] | growth inhibition (GI) [4] | growth inhibition (GI) [5] | IC50 [8] [µM] | IC50 [10] [µM]
1 |  |  |  | CC(=O)N1c2ccccc2[C@]2(O)C[C@@H]3C(=O)N[C@@H](CC(C)C)C(=O)N3[C@H]12 [PROTUBONINE A] | inactive | inactive | Not Active | inactive | inactive |  | 
2 |  |  |  | CC(=O)O[C@@]12C[C@@H]3C(=O)N[C@@H](CC(C)C)C(=O)N3[C@@H]1N(C(C)=O)c1ccccc12 [PROTUBONINE B] | inactive | inactive | Not Active | inactive | inactive |  | 
3 | 75 | 250 | 130 | CCC(C)[C@@H]1NC(=O)[C@@H](Cc2ccccc2)n2c1nc1c(c2=O)C=CC=CO1 (stereo not given in full) [PROTUBOXEPIN A] |  |  |  |  |  | 180 | 150
